Source: article PMC4109024 (Nature communications, 2014)
Entries after “also recorded” stand apart in the source; their conditions may differ.

Experiments:
[1] = tested on: human endometrial adenocarcinoma Ishikawa cells; experiment: Phage binding/internalization to Ishikawa cells; format: cell-based; settings: cloned phage, 37°C, 30 min; plaque forming assay; repeated three times
Outline: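 Phage clones came from a T7 library of linear 9-mer peptides. Each selection round had two steps: 1 h in vivo subtraction in female mouse peritoneum, then 30 min internalization into Ishikawa monolayers at 37 °C. Clones from three such rounds were each added to Ishikawa monolayers, or A431 controls, for 30 min at 37 °C. Internalized phage was counted by plaque assay, and binding was expressed as plaques recovered relative to phage added.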

[2] = tested on: CNGB3-Myc transfected A431 cells; experiment: Cell viability assay, CNGB3-positive A431 cells; format: cell-based; settings: 37°C, 6 hours, ATP by CellTiter Glo; for Concentration above which cell viability was affected, CNGB3-positive A431: single peptide
Outline: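 CNGB3–MYC-transfected A431 cells, with untransfected CNGB3-negative A431 as control, grown in DME/F12 with 10% FCS. Cells were exposed to single peptides or the two-peptide combination at a range of concentrations for 6 h at 37 °C. Peptide stocks were 100 μg/μl in DMSO, and a DMSO-only control was run at 0.01% final. Viability was read as ATP content by CellTiter Glo luminescence.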

[3] = tested on: CNGB3-expressing A431 cells; experiment: Inhibition of KLAK-z13 plus HLA-z13 cytotoxicity by z13 / palmitoyl-z13; format: cell-based; settings: KLAK-z13 100 μg/ml + HLA-z13 25 μg/ml, 37 °C, 6 hours; average of triplicate; repeated three times
[4] = tested on: Ishikawa cell surface proteins; experiment: z13 affinity isolation of biotinylated Ishikawa cell surface proteins; format: binding, human; settings: biotinylated Ishikawa lysate; z13 peptide 1 mg/ml elution; avidin blot
Outline: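 Ishikawa monolayers were surface-biotinylated with sulpho-NHS-LC-biotin (0.5 mg/ml in PBS, 30 min) and solubilized at 4 °C in TBS with 50 mM octyl-thio-glucoside and protease inhibitors. Lysate was precleared on agarose for 2 h at 4 °C, then bound to peptide-conjugated agarose. Elution used peptide at 1 mg/ml, with an irrelevant peptide as control. Eluates were analysed by SDS–PAGE, peroxidase-avidin blot and chemiluminescence.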

[5] = tested on: CNGB3-MYC expressing HEK293T cells; experiment: TUNEL apoptosis assay, CNGB3-MYC HEK293T cells; format: cell-based
Outline: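 HEK293T cells transfected with CNGB3–MYC were cultured for 20 h at 37 °C with one of these treatments: no peptide; targeting peptide, 100 μg/ml; pro-apoptotic peptide, 100 μg/ml; its conjugate, 100 μg/ml; endosome-escaping conjugate, 25 μg/ml; or conjugates at 100 plus 25 μg/ml. Stocks were 100 μg/μl in DMSO. Apoptosis was detected by immunoperoxidase TUNEL.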

[6] = tested on: CNGB3-MYC expressing HEK293T cells; experiment: Biotin-z13 localization / endosome-escaping activity; format: cell-based; settings: 37°C, 30 min, biotin-z13 in presence of HLAH-z13; Alexa 488-avidin

Sequence	Binding strength to Ishikawa cells among phage clones [1]	Cell viability, CNGB3-positive A431 [2]	Blocking of cytotoxicity of KLAK-z13 plus HLA-z13 [3]	Protein bound to z13 beads and eluted by z13 peptide [4]	Concentration above which cell viability was affected, CNGB3-positive A431 [2] [µg/mL]	Apoptosis of CNGB3-MYC transfected HEK293T cells, dKLAK-z13 alone ([5]; culture medium of transfected cells, concentration not given)	Apoptosis of CNGB3-expressing HEK293T cells, HLAH-z13 25 μg/ml ([5]; 25 μg/ml, 37°C, 20 hours, TUNEL)	Effect on biotin-z13 localization (endosome-escaping activity) [6]
VRRADNRPG [z13]	the strongest binder	cell viability was not affected	blocked	single 68 kDa protein	–	–	–	–
KLAKLAKKLAKLAKKLAKVRRADNRPG [dKLAK-z13]	–	cell viability was not affected except at high concentrations	–	–	> 200	apoptosis was not induced; also recorded: did not induce apoptosis	–	–
HLAHLAHHLAHLAHHLAHVRRADNRPG [HLAH-z13]	–	cell viability was not affected except at high concentrations	–	–	> 50	–	did not undergo apoptosis	diffuse cytoplasmic signals
